Laboratory results reported in ChEMBL document CHEMBL3124890, “SAR studies on trisubstituted benzimidazoles as inhibitors of Mtb FtsZ for the development of novel antitubercular agents” (J Med Chem, 2013).
In brackets after ≈: the same amount, converted by molar mass. Activity calls are given as the source filed them. The calls are words filed in the database; no cut-off is given here.

Columns and labels:
[1] = tested on: Mycobacterium tuberculosis; test: […]; format: functional
Method in brief: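 Strains were grown at 37 °C in 7H9 Middlebrook broth with 10% OADC, 0.05% Tween and 0.2% glycerol. Compounds were dissolved in DMSO and serially diluted 2-fold, then bacteria were added. Plates were incubated 6 days at 37 °C, then 24 h more with Alamar Blue. MIC was the lowest concentration (μg/mL) that prevented the colour change. Run in triplicate.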

[2] = target: T1, Cell division protein FtsZ (Mycobacterium tuberculosis) (UniProt P9WN95); test: Inhibition of Mycobacterium tuberculosis FtsZ polymerization expressed in Escherichia coli BL21 (DE3) using GTP as substrate assessed as reduction in protofilaments at 40 to 80 uM by transmission electron microscopy
T1 sequence (whole entry): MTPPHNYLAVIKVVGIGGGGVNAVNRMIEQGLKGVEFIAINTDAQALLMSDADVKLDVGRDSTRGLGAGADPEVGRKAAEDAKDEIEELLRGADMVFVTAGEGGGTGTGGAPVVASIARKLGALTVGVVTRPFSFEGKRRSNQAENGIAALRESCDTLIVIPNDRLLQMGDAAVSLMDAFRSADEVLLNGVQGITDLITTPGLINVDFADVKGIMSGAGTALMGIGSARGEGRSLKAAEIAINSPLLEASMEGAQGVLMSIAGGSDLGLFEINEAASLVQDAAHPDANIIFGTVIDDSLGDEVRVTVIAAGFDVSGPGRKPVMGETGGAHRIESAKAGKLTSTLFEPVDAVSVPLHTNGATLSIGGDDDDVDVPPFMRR
Method in brief: (§1)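 His-tagged Mtb FtsZ (pET15b, BL21(DE3), Ni-NTA purified) at 5 µM in 50 mM MES, 5 mM MgCl₂, 100 mM KCl, pH 6.5 was preincubated 15 min on ice with 40 or 80 µM compound (ethanol stock). GTP was added to 25 µM and samples were held at 37 °C for 30 min, then diluted 2×, stained with 1% uranyl acetate, and imaged by TEM.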

[3] = target: T1, Cell division protein FtsZ (Mycobacterium tuberculosis); test: Inhibition of Mycobacterium tuberculosis FtsZ polymerization expressed in Escherichia coli BL21 (DE3) using GTP as substrate assessed as reduction in density and population of FtsZ polymers at 40 to 80 uM by transmission electron microscopy; method in brief: as §1
[4] = tested on: Vero; test: Cytotoxicity against Vero cells after 3 days by Alamar Blue assay; format: cell-based; conditions: Chlorocebus sabaeus, 72 h
Method in brief: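 Vero (African green monkey kidney epithelial) cells were grown without CO₂ in L15 with antibiotics and heat-inactivated calf serum. Cells in medium with 2X Alamar Blue were added at 1.3×10^4 cells/well to 2-fold serial drug dilutions. Plates were incubated 3 days at 37 °C, and IC50 was calculated per the manufacturer's directions.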

[5] = target: T1, Cell division protein FtsZ (Mycobacterium tuberculosis); test: Inhibition of Mycobacterium tuberculosis FtsZ polymerization expressed in Escherichia coli BL21 (DE3) using GTP as substrate by spectrofluorimetric analysis
[6] = target: T1, Cell division protein FtsZ (Mycobacterium tuberculosis); test: Inhibition of Mycobacterium tuberculosis FtsZ polymerization expressed in Escherichia coli BL21 (DE3) using GTP as substrate assessed as disassembly of FtsZ at 40 to 80 uM by transmission electron microscopy
Method in brief: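 His-tagged Mtb FtsZ (pET15b, BL21(DE3), Ni-NTA purified, Bradford-quantified) at 5 µM in 50 mM MES, 5 mM MgCl₂, 100 mM KCl, pH 6.5 was polymerized with 25 µM GTP at 37 °C for 30 min. Compound (40 or 80 µM, ethanol stock) was then added for 5 min more. Samples were diluted 2×, negatively stained with 1% uranyl acetate, and imaged by TEM.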

[7] = target: T1, Cell division protein FtsZ (Mycobacterium tuberculosis); test: Inhibition of Mycobacterium tuberculosis FtsZ polymerization expressed in Escherichia coli BL21 (DE3) using GTP as substrate assessed as reduction in aggregate formation at 40 to 80 uM by transmission electron microscopy; method in brief: as §1

| SMILES | MIC ([1]; H37Rv, 144 h) [µg/mL] | MIC ([1]; W210, 144 h) [µg/mL] | inhibition [2] | inhibition [3] | IC50 [4] [µg/mL] | inhibition [5] | inhibition [6] | inhibition [7] |
| --- | --- | --- | --- | --- | --- | --- | --- | --- |
| CCCCOC(=O)Nc1cc2nc(C3CCCCC3)[nH]c2cc1N(C)C | 0.06 (≈ 0.167 µM) | 0.06 (≈ 0.167 µM) | Active | Active | > 100 | Dose-dependent effect | Active | Active |
| CN(C)c1cc2[nH]c(C3CCCCC3)nc2cc1NC(=O)OCC(F)(F)F | 0.63 (≈ 1.64 µM) | – | – | – | > 100 | Dose-dependent effect | – | – |
| CCc1ccc(C(=O)Nc2cc3nc(C4CCCCC4)[nH]c3cc2N(C)C)cc1 | 0.16 (≈ 0.41 µM) | 0.16 (≈ 0.41 µM) | – | – | > 100 | Dose-dependent effect | – | – |
| CCCNC(=O)Nc1cc2nc(C3CCCCC3)[nH]c2cc1N(CC)CC | > 100 | – | – | – | > 100 | – | – | – |
| O=C(CCc1ccccc1)Nc1cc2nc(C3CCCCC3)[nH]c2cc1N1CCCC1 | 12.5 (≈ 30 µM) | – | – | – | > 100 | – | – | – |
| CCN(CC)c1cc2[nH]c(C3CCCCC3)nc2cc1NC(=O)c1ccc(C)cc1 | 12.5 (≈ 30.9 µM) | – | – | – | > 100 | – | – | – |
